The source of these data is publication PMC9301648 (ACS Omega, 2022).

Data set [1] is described as follows: cytotoxicity toward MRC5 cells, same conditions without virus infection. The format is cell-based. The note with it: human. In short, it runs like this: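 Run in parallel with the antiviral CPE assay under identical conditions without virus infection. MRC5 cells were seeded at 20,000 cells/well and cultured overnight at 37 °C, 5% CO₂. Test compound diluted in assay medium was added; final DMSO 0.5%. Viability was read by CellTiter Glo. Single-point at 25 μM; CC50 by four-parameter log(inhibitor) vs response variable-slope regression.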

Data set [2] relates to human coronavirus (HCoV) 229E. Put plainly: cytopathic effect. The format is cell-based. The note with it: for inhibition at 25 µM: unidentified human coronavirus, MRC5, read-out: normalized inhibition % (25 μM); for inhibition of HCoV 229E in words: 25 μM, MRC5 cells. The essentials:
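MRC5 cells were seeded at 20,000 cells/well and grown overnight at 37 °C, 5% CO₂. Test compound diluted in assay medium was added, then HCoV 229E diluted in assay medium; final DMSO 0.5%. CPE was read by CellTiter Glo. Protection at each concentration was normalized to virus-only control. Screen at 25 μM; EC50 from full dose–response by four-parameter variable-slope nonlinear regression.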
On the technique in general: Damage to the host cells serves as the signal in cytopathic effect assays.

Regarding `CC(=O)OC[C@@]1(C)[C@H]2CC[C@@H]3CN(Cc4ccccc4)[C@@H](C4=CCOC4=O)C[C@H]3[C@]2(C)CC[C@H]1OC(C)=O` [4a, ((2R,4aS,6aS,7R,8R,10aS,10bR)-8-Acetoxy-3-benzyl-7,10a-dimethyl-2-(2-oxo-2,5-dihydrofuran-3-yl)tetradecahydrobenzo[f]isoquinolin-7-yl)methyl Acetate], the cytotoxicity at 3 days, 25 µM in data set [1] worked out at 15.5%. In data set [2], the inhibition at 25 µM amounted to 66.8%.
The corresponding values for `CC(=O)OC[C@@]1(C)[C@H]2CC[C@@H]3CN(Cc4ccc(F)c(Cl)c4)[C@@H](C4=CCOC4=O)C[C@H]3[C@]2(C)CC[C@H]1OC(C)=O` [4n, ((2R,4aS,6aS,7R,8R,10aS,10bR)-8-Acetoxy-3-(3-chloro-4-fluorobenzyl)-7,10a-dimethyl-2-(2-oxo-2,5-dihydrofuran-3-yl)tetradecahydrobenzo[f]isoquinolin-7-yl)methyl Acetate] are -4.9% and 102%.
The corresponding values for `C[C@]1(CO)[C@H]2CC[C@@H]3CN(Cc4ccccc4)[C@@H](C4=CCOC4=O)C[C@H]3[C@]2(C)CC[C@H]1O` [11a, 3-((2R,4aS,6aS,7R,8R,10aS,10bR)-3-Benzyl-8-hydroxy-7-(hydroxymethyl)-7,10a-dimethyltetradecahydrobenzo[f]isoquinolin-2-yl)furan-2(5H)-one] are -4.8% and 39.7%.
In the case of `CC(=O)OC[C@@]1(C)[C@H]2CC[C@@H]3CN(CCC(C)C)[C@@H](C4=CCOC4=O)C[C@H]3[C@]2(C)CC[C@H]1OC(C)=O` [4v, ((2R,4aS,6aS,7R,8R,10aS,10bR)-8-Acetoxy-3-isopentyl-7,10a-dimethyl-2-(2-oxo-2,5-dihydrofuran-3-yl)tetradecahydrobenzo[f]isoquinolin-7-yl)methyl Acetate], in data set [1], the cytotoxicity at 3 days, 25 µM is 3.2%. In addition, the inhibition at 25 µM in data set [2] stood at 102%.
The corresponding values for `C=C1CC[C@@H]2[C@](C)(CO)[C@H](O)CC[C@@]2(C)[C@@H]1C/C=C1/C(=O)OC[C@H]1O` [andrographolide 1, andrographolide, reference compound] are 23.6% and 34.8%.
The corresponding values for `CC(=O)OC[C@@]1(C)[C@H]2CC[C@@H]3CN(C4CCCC4)[C@@H](C4=CCOC4=O)C[C@H]3[C@]2(C)CC[C@H]1OC(C)=O` [4w, ((2R,4aS,6aS,7R,8R,10aS,10bR)-8-Acetoxy-3-cyclopentyl-7,10a-dimethyl-2-(2-oxo-2,5-dihydrofuran-3-yl)tetradecahydrobenzo[f]isoquinolin-7-yl)methyl Acetate] are -4.5% and 11.3%.
Take `CC(=O)OC[C@@]1(C)[C@H]2CC[C@@H]3CN(C4CCCCCC4)[C@@H](C4=CCOC4=O)C[C@H]3[C@]2(C)CC[C@H]1OC(C)=O` [4y, ((2R,4aS,6aS,7R,8R,10aS,10bR)-8-Acetoxy-3-cycloheptyl-7,10a-dimethyl-2-(2-oxo-2,5-dihydrofuran-3-yl)tetradecahydrobenzo[f]isoquinolin-7-yl)methyl Acetate]: in data set [1], the CC50 at 3 days is above 100 µM and the cytotoxicity at 3 days, 25 µM was -18.2%. Also, the inhibition at 25 µM in data set [2] was 135%.
For the compound `Cc1ccc(CN2C[C@H]3CC[C@@H]4[C@]5(C)COC(C)(C)O[C@@H]5CC[C@@]4(C)[C@@H]3C[C@@H]2C2=CCOC2=O)cc1` [9f, 3-((4aR,4bS,6aS,9R,10aR,10bS,12aR)-2,2,4a,10b-Tetramethyl-8-(4-methylbenzyl)tetradecahydro-4H-[1,3]dioxino[5′,4′:3,4]benzo[1,2-f]isoquinolin-9-yl)furan-2(5H)-one], in data set [1], the CC50 at 3 days is above 100 µM and the cytotoxicity at 3 days, 25 µM was -1.6%. Further, in data set [2], the “inhibition of HCoV 229E in words” value is on record as “good inhibition” and the inhibition at 25 µM was found to be 100%.
In the case of `CC1(C)OC[C@@]2(C)[C@H]3CC[C@@H]4CN(Cc5ccc(C(C)(C)C)cc5)[C@@H](C5=CCOC5=O)C[C@H]4[C@]3(C)CC[C@H]2O1` [9g, 3-((4aR,4bS,6aS,9R,10aR,10bS,12aR)-8-(4-(tert-Butyl)benzyl)-2,2,4a,10b-tetramethyltetradecahydro-4H-[1,3]dioxino[5′,4′:3,4]benzo[1,2-f]isoquinolin-9-yl)furan-2(5H)-one], the cytotoxicity at 3 days, 25 µM in data set [1] was -0.2%. In addition, the inhibition at 25 µM in data set [2] was 103%.
Regarding `CC(=O)OC[C@@]1(C)[C@H]2CC[C@@H]3CN(Cc4ccc(O)cc4)[C@@H](C4=CCOC4=O)C[C@H]3[C@]2(C)CC[C@H]1OC(C)=O` [4j, ((2R,4aS,6aS,7R,8R,10aS,10bR)-8-Acetoxy-3-(4-hydroxybenzyl)-7,10a-dimethyl-2-(2-oxo-2,5-dihydrofuran-3-yl)tetradecahydrobenzo[f]isoquinolin-7-yl)methyl Acetate], the cytotoxicity at 3 days, 25 µM in data set [1] is -5.2%. For the same compound, the inhibition at 25 µM in data set [2] came out at 55.6%.
The corresponding values for `CC(=O)OC[C@@]1(C)[C@H]2CC[C@@H]3CN(Cc4cccc5ccccc45)[C@@H](C4=CCOC4=O)C[C@H]3[C@]2(C)CC[C@H]1OC(C)=O` [4q, ((2R,4aS,6aS,7R,8R,10aS,10bR)-8-Acetoxy-7,10a-dimethyl-3-(naphthalen-1-ylmethyl)-2-(2-oxo-2,5-dihydrofuran-3-yl)tetradecahydrobenzo[f]isoquinolin-7-yl)methyl Acetate] are -14.7% and 121%.
For `CC(=O)OC[C@@]1(C)[C@H]2CC[C@@H]3CN(Cc4ccccc4F)[C@@H](C4=CCOC4=O)C[C@H]3[C@]2(C)CC[C@H]1OC(C)=O` [4l, ((2R,4aS,6aS,7R,8R,10aS,10bR)-8-Acetoxy-3-(2-fluorobenzyl)-7,10a-dimethyl-2-(2-oxo-2,5-dihydrofuran-3-yl)tetradecahydrobenzo[f]isoquinolin-7-yl)methyl Acetate], in data set [1], the half-maximal cytotoxic concentration (CC50) at 3 days was above 100 µM and the cytotoxicity at 3 days, 25 µM is -19.5%. Moreover, the inhibition at 25 µM in data set [2] came out at 148%.
`CCCN1C[C@H]2CC[C@@H]3[C@](C)(COC(C)=O)[C@H](OC(C)=O)CC[C@@]3(C)[C@@H]2C[C@@H]1C1=CCOC1=O` [4r, ((2R,4aS,6aS,7R,8R,10aS,10bR)-8-Acetoxy-7,10a-dimethyl-2-(2-oxo-2,5-dihydrofuran-3-yl)-3-propyltetradecahydrobenzo[f]isoquinolin-7-yl)methyl Acetate]: the cytotoxicity at 3 days, 25 µM in data set [1] was -5.6%. Also, the inhibition at 25 µM in data set [2] is 51.4%.
Regarding `CC(=O)OC[C@@]1(C)[C@H]2CC[C@@H]3CN(Cc4cccc(Cl)c4)[C@@H](C4=CCOC4=O)C[C@H]3[C@]2(C)CC[C@H]1OC(C)=O` [4m, ((2R,4aS,6aS,7R,8R,10aS,10bR)-8-Acetoxy-3-(3-chlorobenzyl)-7,10a-dimethyl-2-(2-oxo-2,5-dihydrofuran-3-yl)tetradecahydrobenzo[f]isoquinolin-7-yl)methyl Acetate], in data set [1], the CC50 at 3 days was above 100 µM and the cytotoxicity at 3 days, 25 µM is -13.2%. Further, the inhibition at 25 µM in data set [2] is 130%.
With `CC(=O)OC[C@@]1(C)[C@H]2CC[C@@H]3CN(Cc4ccco4)[C@@H](C4=CCOC4=O)C[C@H]3[C@]2(C)CC[C@H]1OC(C)=O` [4o, ((2R,4aS,6aS,7R,8R,10aS,10bR)-8-Acetoxy-3-(furan-2-ylmethyl)-7,10a-dimethyl-2-(2-oxo-2,5-dihydrofuran-3-yl)tetradecahydrobenzo[f]isoquinolin-7-yl)methyl Acetate], the cytotoxicity at 3 days, 25 µM in data set [1] was -4.5%. In data set [2], the “inhibition of HCoV 229E in words” value is on record as “weak inhibition effect” and the inhibition at 25 µM was found to be 58.4%.
On to `C[C@@]12COCO[C@@H]1CC[C@]1(C)[C@@H]2CC[C@@H]2CN(Cc3cccs3)[C@@H](C3=CCOC3=O)C[C@H]21` [10d, 3-((4aR,4bS,6aS,9R,10aR,10bS,12aR)-4a,10b-Dimethyl-8-(thiophen-2-ylmethyl)tetradecahydro-4H-[1,3]dioxino[5′,4′:3,4]benzo[1,2-f]isoquinolin-9-yl)furan-2(5H)-one], for which, in data set [1], the cytotoxicity at 3 days, 25 µM was -13.4%. For the same compound, the inhibition at 25 µM in data set [2] was 58.6%.
As for `CC(=O)OC[C@@]1(C)[C@H]2CC[C@@H]3CN(Cc4ccc(C(F)(F)F)cc4)[C@@H](C4=CCOC4=O)C[C@H]3[C@]2(C)CC[C@H]1OC(C)=O` [4h, ((2R,4aS,6aS,7R,8R,10aS,10bR)-8-Acetoxy-7,10a-dimethyl-2-(2-oxo-2,5-dihydrofuran-3-yl)-3-(4-(trifluoromethyl)benzyl)tetradecahydrobenzo[f]isoquinolin-7-yl)methyl Acetate], in data set [1], the cytotoxicity at 3 days, 25 µM is -5.4%. Further, in data set [2], the inhibition at 25 µM came out at 119%.
In the case of `CC(=O)OC[C@@]1(C)[C@H]2CC[C@@H]3CN(Cc4cccs4)[C@@H](C4=CCOC4=O)C[C@H]3[C@]2(C)CC[C@H]1OC(C)=O` [4p, ((2R,4aS,6aS,7R,8R,10aS,10bR)-8-Acetoxy-7,10a-dimethyl-2-(2-oxo-2,5-dihydrofuran-3-yl)-3-(thiophen-2-ylmethyl)tetradecahydrobenzo[f]isoquinolin-7-yl)methyl Acetate], the cytotoxicity at 3 days, 25 µM in data set [1] was found to be 4.2%. In addition, in data set [2], the “inhibition of HCoV 229E in words” value is “weak inhibition effect” and the inhibition at 25 µM was found to be 26.9%.
As to `CC1(C)OC[C@@]2(C)[C@H]3CC[C@@H]4CN(Cc5ccc([N+](=O)[O-])cc5)[C@@H](C5=CCOC5=O)C[C@H]4[C@]3(C)CC[C@H]2O1` [9h, 3-((4aR,4bS,6aS,9R,10aR,10bS,12aR)-2,2,4a,10b-Tetramethyl-8-(4-nitrobenzyl)tetradecahydro-4H-[1,3]dioxino[5′,4′:3,4]benzo[1,2-f]isoquinolin-9-yl)furan-2(5H)-one], in data set [1], the cytotoxicity at 3 days, 25 µM is -4.7%. The inhibition at 25 µM in data set [2] is 102%.

The term inhibition denotes the relative decrease from the control value, in per cent. For orientation: CC50 means the concentration giving 50% cytotoxicity. Low values mean greater toxicity to the cells, high ones lower toxicity to the cells.
